Measurements taken from ChEMBL document CHEMBL1125724, “Potential anti-AIDS agents. Synthesis and antiviral activity of naphthalenesulfonic acid derivatives against HIV-1 and HIV-2” (1991).

Tests used:
[1] = target: Human immunodeficiency virus type 1 reverse transcriptase (Human immunodeficiency virus 1) (UniProt Q72547); test: Compound tested for % inhibition of cell-free HIV-1 Reverse Transcriptase at a concentration of 490 uM
In short: (§1)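 HIV-1 RT came from disrupted, partially purified, concentrated virions. Reaction ran 30 min at 37 °C in 50 mM Tris-HCl pH 8.4 with 2 mM DTT, 100 mM KCl, 10 mM MgCl2, 0.1% Triton X-100, [methyl-3H]dTTP (1 µCi, 30 Ci/mmol), poly(rA)·oligo(dT) template and compound. It was stopped with 5% TCA, and precipitate was filter-collected and scintillation-counted. Variation was at most 10%.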

MT4 [2] = test: Compound was evaluated for inhibitory effect against MT-4 cells of HIV-1 at a concentration of 100(98) ug/mL (uM).; assay type: functional, Homo sapiens
In short: (§2)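 HIV-1 (HTLV-III_B) infected MT-4 cells at multiplicity of infection 0.02, incubated with a range of compound concentrations for 4 days. Viable cells counted by MTT method. Per-concentration inhibition of virus-induced cytopathogenicity; values are means of two separate experiments.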

[3] = target: Human immunodeficiency virus type 1 reverse transcriptase (Human immunodeficiency virus 1) (UniProt Q72547); test: Compound tested for % inhibition of cell-free HIV-1 Reverse Transcriptase at a concentration of 3.9 uM; in short: as §1
MT4 [4] = test: Compound was evaluated for inhibitory effect against MT-4 cells of HIV-1 at a concentration of 4(3.9) ug/mL (uM).; assay type: functional, Homo sapiens; in short: as §2
[5] = target: Human immunodeficiency virus type 1 reverse transcriptase (Human immunodeficiency virus 1) (UniProt Q72547); test: Compound tested for % inhibition of cell-free HIV-1 Reverse Transcriptase at a concentration of 19.6 uM; in short: as §1
MT4 [6] = test: Compound was evaluated for inhibitory effect against MT-4 cells of HIV-2 at a concentration of 100(98) ug/mL (uM).; assay type: functional, Homo sapiens
In short: (§3)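 HIV-2 (ROD strain) infected MT-4 cells at multiplicity of infection 0.02, incubated with a range of compound concentrations for 4 days. Viable cells counted by MTT method. Per-concentration inhibition of virus-induced cytopathogenicity; values are means of two separate experiments.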

MT4 [7] = test: Compound tested for its inhibition of HIV-2 induced cytopathogenicity in MT-4 cells.; assay type: functional; details: Homo sapiens, read-out: ED50 (the source's name)
In short: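 MT-4 cells infected with HIV-2 (ROD) at MOI 0.02 and incubated 4 days with a range of compound concentrations. Viable cells were counted by MTT. ED50 is the dose giving 50% inhibition of virus-induced cytopathogenicity, given as the mean of two separate experiments.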

[8] = tested on: Human immunodeficiency virus 1; test: Compound tested for % inhibition of giant cell formation at a concentration of 98 uM
MOLT-4 (Homo sapiens) = test: as above
MT4 [9] = test: Compound was evaluated for inhibitory effect against MT-4 cells of HIV-2 at a concentration of 20(19.6) ug/mL (uM).; assay type: functional, Homo sapiens; in short: as §3
MT4 [10] = test: Cell viability at a concentration of 4(3.9) ug/mL (uM).; assay type: functional, Homo sapiens
MT4 [11] = test: Cell viability at a concentration of 0.8(0.8) ug/mL (uM).; assay type: functional, Homo sapiens
[12] = target: Human immunodeficiency virus type 1 reverse transcriptase (Human immunodeficiency virus 1) (UniProt Q72547); test: Inhibitory dose at a concentration 490 uM cell-free HIV-1 Reverse Transcriptase
In short: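 HIV-1 RT from disrupted, partially purified and concentrated virions. 37 °C for 30 min in 50 mM Tris-HCl pH 8.4, 2 mM DTT, 100 mM KCl, 10 mM MgCl₂, 0.1% Triton X-100, 1 µCi [methyl-³H]dTTP, 0.01 unit poly(rA)·oligo(dT). Stopped with 5% TCA; precipitate collected on glass-fiber filters and counted by scintillation. Means of two experiments; variation ≤10%.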

MT4 [13] = test: Compound tested for its ability to reduce viability of mock-infected MT-4 cells.; assay type: functional; details: Homo sapiens, read-out: CD50 (the source's name)
In short: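 Mock-infected MT-4 cells were incubated 4 days with a range of compound concentrations, and viability was read by MTT. CD50 is the 50% cytotoxic dose from reduced viability, given as the mean of two separate experiments.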

MT4 [14] = test: Compound tested for its inhibition of HIV-1 induced cytopathogenicity in MT-4 cells.; assay type: functional; details: Homo sapiens, read-out: ED50 (the source's name)
In short: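 MT-4 cells infected with HIV-1 (HTLV-III_B) at MOI 0.02 and incubated 4 days with a range of compound concentrations. Viable cells were counted by MTT. ED50 is the 50% antiviral dose from inhibition of virus-induced cytopathogenicity, given as the mean of two separate experiments.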

MT4 [15] = test: Compound was evaluated for inhibitory effect against MT-4 cells of HIV-2 at a concentration of 4(3.9) ug/mL (uM).; assay type: functional, Homo sapiens; in short: as §3
MT4 [16] = test: Cell viability at a concentration of 20(19.6) ug/mL (uM).; assay type: functional, Homo sapiens
MT4 [17] = test: Compound was evaluated for inhibitory effect against MT-4 cells of HIV-1 at a concentration of 20(19.6) ug/mL (uM).; assay type: functional, Homo sapiens; in short: as §2
MT4 [18] = test: Cell viability at a concentration of 100(98) ug/mL (uM).; assay type: functional, Homo sapiens
MT4 [19] = test: Compound was evaluated for inhibitory effect against MT-4 cells of HIV-1 at a concentration of 0.8(0.8) ug/mL (uM).; assay type: functional, Homo sapiens; in short: as §2
MT4 [20] = test: Compound was evaluated for inhibitory effect against MT-4 cells of HIV-2 at a concentration of 0.8(0.8) ug/mL (uM).; assay type: functional, Homo sapiens; in short: as §3
MT4 [21] = test: Cell viability at a concentration of 20(21.4) ug/mL (uM).; assay type: functional, Homo sapiens
MT4 [22] = test: Cell viability at a concentration of 100(107) ug/mL (uM).; assay type: functional, Homo sapiens
MT4 [23] = test: Compound was evaluated for inhibitory effect against MT-4 cells of HIV-1 at a concentration of 4(4.3) ug/mL (uM).; assay type: functional, Homo sapiens; in short: as §2
MT4 [24] = test: Compound was evaluated for inhibitory effect against MT-4 cells of HIV-2 at a concentration of 4(4.3) ug/mL (uM).; assay type: functional, Homo sapiens; in short: as §3
MT4 [25] = test: Compound was evaluated for inhibitory effect against MT-4 cells of HIV-1 at a concentration of 20(21.4) ug/mL (uM).; assay type: functional, Homo sapiens; in short: as §2
MT4 [26] = test: Cell viability at a concentration of 4(4.3) ug/mL (uM).; assay type: functional, Homo sapiens
MT4 [27] = test: Compound was evaluated for inhibitory effect against MT-4 cells of HIV-1 at a concentration of 0.8(0.9) ug/mL (uM).; assay type: functional, Homo sapiens; in short: as §2
[28] = target: Human immunodeficiency virus type 1 reverse transcriptase (Human immunodeficiency virus 1) (UniProt Q72547); test: Compound tested for % inhibition of cell-free HIV-1 Reverse Transcriptase at a concentration of 21.4 uM.
In short: (§4)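 HIV-1 RT from partially purified, concentrated disrupted virions. Reaction at 37 °C for 30 min in 50 mM Tris-HCl pH 8.4, 2 mM DTT, 100 mM KCl, 10 mM MgCl2, 0.1% Triton X-100, with 1 µCi [methyl-3H]dTTP (30 Ci/mmol) and 0.01 unit poly(rA)·oligo(dT). Stopped with 5% TCA; precipitate collected on glass-fiber filters and counted by liquid scintillation. Experimental variation at most 10%.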

[29] = target: Human immunodeficiency virus type 1 reverse transcriptase (Human immunodeficiency virus 1) (UniProt Q72547); test: Compound tested for % inhibition of cell-free HIV-1 Reverse Transcriptase at a concentration of 535 uM; in short: as §4
MT4 [30] = test: Cell viability at a concentration of 0.8(0.9) ug/mL (uM).; assay type: functional, Homo sapiens
MT4 [31] = test: Compound was evaluated for inhibitory effect against MT-4 cells of HIV-1 at a concentration of 100(107) ug/mL (uM).; assay type: functional, Homo sapiens; in short: as §2
[32] = target: Human immunodeficiency virus type 1 reverse transcriptase (Human immunodeficiency virus 1) (UniProt Q72547); test: Inhibitory dose at a concentration 535 uM cell-free HIV-1 Reverse Transcriptase; in short: as §4
[33] = tested on: Human immunodeficiency virus 1; test: Compound tested for % inhibition of giant cell formation at a concentration of 107 uM
[34] = target: Human immunodeficiency virus type 1 reverse transcriptase (Human immunodeficiency virus 1) (UniProt Q72547); test: Compound tested for % inhibition of cell-free HIV-1 Reverse Transcriptase at a concentration of 4.3 uM; in short: as §4
MT4 [35] = test: Compound was evaluated for inhibitory effect against MT-4 cells of HIV-2 at a concentration of 0.8(0.9) ug/mL (uM).; assay type: functional, Homo sapiens; in short: as §3
MT4 [36] = test: Compound was evaluated for inhibitory effect against MT-4 cells of HIV-2 at a concentration of 100(107) ug/mL (uM).; assay type: functional, Homo sapiens; in short: as §3
MT4 [37] = test: Compound was evaluated for inhibitory effect against MT-4 cells of HIV-2 at a concentration of 20(21.4) ug/mL (uM).; assay type: functional, Homo sapiens; in short: as §3

SMILES: O=S(=O)([O-])c1cc(O)c2c(NS(=O)(=O)c3ccc(-c4ccc(S(=O)(=O)Nc5cc(S(=O)(=O)[O-])cc6cc(S(=O)(=O)[O-])cc(O)c56)cc4)cc3)cc(S(=O)(=O)[O-])cc2c1.[Na+].[Na+].[Na+].[Na+]
- inhibition [1]: 100%
- Inhibition (MT4 [2]): 100%
- inhibition [3]: 0%
- Inhibition (MT4 [4]): 15%
- inhibition [5]: 30%
- Inhibition (MT4 [6]): 100%
- EC50 (MT4 [7]): 37 µg/mL
- inhibition [8]: 100%
- inhibition at 98 µM (MOLT-4 (Homo sapiens)): 100%
- Inhibition (MT4 [9]): 20%
- Cell viability (MT4 [10]): 0
- Cell viability (MT4 [11]): 0
- ID50 [12]: 190 µg/mL
- CC50 (MT4 [13]): > 100 µg/mL
- EC50 (MT4 [14]): 7.8 µg/mL
- Inhibition (MT4 [15]): 7%
- Cell viability (MT4 [16]): 0
- Inhibition (MT4 [17]): 100%
- Cell viability (MT4 [18]): 0
- Inhibition (MT4 [19]): 5%
- Inhibition (MT4 [20]): 6%

SMILES: O=C(CCCCCCCCCCC(=O)Nc1cc(S(=O)(=O)O)cc2cc(S(=O)(=O)[O-])cc(O)c12)Nc1cc(S(=O)(=O)O)cc2cc(S(=O)(=O)[O-])cc(O)c12.[Na+].[Na+]
- EC50 (MT4 [7]): 43 µg/mL
- Cell viability (MT4 [21]): 9
- Cell viability (MT4 [22]): 0
- Inhibition (MT4 [23]): 2%
- Inhibition (MT4 [24]): 3%
- Inhibition (MT4 [25]): 14%
- Cell viability (MT4 [26]): 5
- Inhibition (MT4 [27]): 0%
- inhibition [28]: 44%
- inhibition [29]: 100%
- Cell viability (MT4 [30]): 4
- Inhibition (MT4 [31]): 100%
- CC50 (MT4 [13]): > 100 µg/mL
- ID50 [32]: 160 µg/mL
- EC50 (MT4 [14]): 39 µg/mL
- inhibition [33]: 99%
- inhibition [34]: 15%
- Inhibition (MT4 [35]): 3%
- Inhibition (MT4 [36]): 100%
- Inhibition (MT4 [37]): 4%
